ChEMBL document CHEMBL5321232, “Synthesis and biological evaluation of dual MDM2/XIAP inhibitors based on the tetrahydroquinoline scaffold” (Eur J Med Chem, 2023)
pIC50: −log10 of the molar value.

What was measured:
CWR22R [1] = test: Antiproliferative activity against human 22Rv1 cells assessed as inhibition of cell growth incubated for 72 hrs by MTS assay; format: functional, cell-based; details: 22Rv1, 72 h
Procedure, shortened: (§1)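 Cells seeded at 3,000–8,000 per well according to growth rate and incubated overnight. They were then exposed to compounds over 3 nM–100 μM for 72 h, four replicates per concentration. MTS added, 1.5 h in the dark at 37 °C, absorbance read at 490 nm. IC50 normalized to untreated cells and fitted by nonlinear regression.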

[2] = Antiproliferative activity against human EU-1 cells assessed as inhibition of cell growth incubated for 44 hrs by WST assay; format: functional, cell-based; details: EU-1, 44 h
Procedure, shortened: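 Pediatric ALL-derived EU-1 cells grown in RPMI 1640 with 10% FBS, 2 mmol/L L-glutamine and penicillin/streptomycin at 37 °C, 5% CO2. Compounds given at graded concentrations for 44 h. WST (25 μg/well) then added for a further 4 h. OD read at 450 nm against a 620 nm reference, with cell-free wells for background.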

MDA-MB-231 = test: Antiproliferative activity against human MDA-MB-231 cells assessed as inhibition of cell growth incubated for 72 hrs by MTS assay; format: functional, cell-based; details: MDA-MB-231, 72 h; procedure, shortened: as §1
A-375 = test: Antiproliferative activity against human A-375 cells assessed as inhibition of cell growth incubated for 72 hrs by MTS assay; details: A-375, 72 h
CWR22R [3] = test: Inhibition of colony formation in human 22Rv1 cells assessed as reduction in number of clonogenic cells incubated for 14 days and subsequent media replacement with compound for every 3 days by crystal violet staining based microscopic analysis; format: functional, cell-based; details: dose 1-10 µM, time 14.0 day
Procedure, shortened: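 22Rv1 cells in log phase were seeded at 2,000 per well and incubated 72 h. They were then treated with 1, 5 or 10 μM for 14 days, with medium ± compound renewed every 3 days. Colonies were fixed in cold methanol, stained with 0.5% crystal violet and counted microscopically. Run in triplicate; area expressed relative to vehicle (100%) as mean ± SEM of three biological replicates.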

Row | Compound | pIC50 (MDA-MB-231) | pIC50 (A-375) | pIC50 (CWR22R [1]) | pIC50 [2] | inhibition (CWR22R [3])
1 | CC(C)[C@@H](CS(=O)(=O)C(C)C)N1C(=O)[C@@](C)(CC(=O)O)C[C@H](c2cccc(Cl)c2)[C@H]1c1ccc(Cl)cc1 [NAVTEMADLIN] | < 5.00 | 6.22 | 6.52 | 6.05 | –
2 | CN[C@@H](C)C(=O)N[C@H](C(=O)N1CCC[C@H]1C(=O)Nc1snnc1-c1ccccc1)C1CCCCC1 [GDC-0152] | – | – | – | 6.10 | –
3 | CC(C)C(=O)c1ccc(C2Nc3ccc(S(=O)(=O)Nc4cccc(C(C)(C)C)c4)cc3C3OCCC23)cc1 (configuration not stated) | 5.70 | 5.29 | 5.89 | 5.21 | –
4 | O=S(=O)(Nc1ccc2c(c1)CCCC2)c1ccc2c(c1)C1OCCC1C(C1CCCCC1)N2 (configuration not stated) | 5.66 | < 5.00 | < 5.00 | 5.64 | –
5 | CC(=O)c1cccc(NS(=O)(=O)c2ccc3c(c2)C2OCCC2C(c2cccc(C(C)=O)c2)N3)c1 (configuration not stated) | 5.66 | 5.60 | < 5.00 | 6.00 | –
6 | Cc1ccc(NS(=O)(=O)c2ccc3c(c2)C2OCCC2C(C2CCCCC2)N3)cc1C (configuration not stated) | 5.24 | 5.01 | < 5.00 | 6.10 | –
7 | Cc1ccc(NS(=O)(=O)c2ccc3c(c2)C2OCCC2C(c2ccc(C(=O)C(C)C)cc2)N3)cc1C (configuration not stated) | 5.66 | 5.66 | 5.28 | 6.30 | Dose-Dependent Effect
8 | CC(=O)c1cccc(S(=O)(=O)Nc2ccc3c(c2)C2OCCC2C(c2ccc(C(=O)C(C)C)cc2)N3)c1 (configuration not stated) | 5.70 | 5.33 | 5.11 | 6.15 | –
9 | Cc1cc(NS(=O)(=O)c2ccc3c(c2)C2OCCC2C(C2CCCCC2)N3)ccc1C(F)(F)F (configuration not stated) | < 5.00 | < 5.00 | – | 5.48 | –
10 | CC1CCC(NS(=O)(=O)c2ccc3c(c2)C2OCCC2C(C2CCCCC2)N3)CC1 (configuration not stated) | 5.62 | 5.12 | < 5.00 | 5.72 | –
11 | CC(=O)N1CCC(C2Nc3ccc(S(=O)(=O)Nc4ccc(C)c(C)c4)cc3C3OCCC32)CC1 (configuration not stated) | < 5.00 | < 5.00 | – | < 5.00 | –
12 | Cc1ccc(NS(=O)(=O)c2ccc3c(c2)C2OCCC2C(C2CCOCC2)N3)cc1C (configuration not stated) | 5.52 | 4.92 | < 5.00 | 5.80 | –
13 | O=S(=O)(Nc1ccc(Br)c(Br)c1)c1ccc2c(c1)C1OCCC1C(C1CCCCC1)N2 (configuration not stated) | < 5.00 | < 5.00 | – | 5.29 | –
14 | Cc1ccc(NS(=O)(=O)c2ccc3c(c2)C2OCCC2C(c2ccc4c(c2)CCO4)N3)cc1C (configuration not stated) | 5.49 | 5.34 | < 5.00 | < 5.00 | –
15 | CC(=O)c1ccc(NS(=O)(=O)c2ccc3c(c2)C2OCCC2C(c2ccc(C(=O)C(C)C)cc2)N3)cc1 (configuration not stated) | 5.68 | 5.70 | 5.48 | 5.82 | –
16 | Cc1ccc(NS(=O)(=O)c2ccc3c(c2)C2OCCC2C(c2c[nH]c4ccccc24)N3)cc1C (configuration not stated) | < 5.00 | < 5.00 | – | 5.04 | –
17 | CC(=O)Nc1ccc(C2Nc3ccc(S(=O)(=O)Nc4ccc(C)c(C)c4)cc3C3OCCC23)cc1 (configuration not stated) | 5.29 | 5.09 | < 5.00 | 5.35 | –
18 | O=S(=O)(Nc1ccc(C(F)(F)F)c(C(F)(F)F)c1)c1ccc2c(c1)C1OCCC1C(C1CCCCC1)N2 (configuration not stated) | < 5.00 | < 5.00 | – | < 5.00 | –
19 | CCC(=O)c1cccc(NS(=O)(=O)c2ccc3c(c2)C2OCCC2C(c2ccc(C(=O)C(C)C)cc2)N3)c1 (configuration not stated) | 5.72 | 5.89 | 5.46 | 5.82 | –
20 | O=S(=O)(Nc1ccc(Cl)c(Cl)c1)c1ccc2c(c1)C1OCCC1C(C1CCCCC1)N2 (configuration not stated) | < 5.00 | < 5.00 | – | 5.74 | –
21 | CC(C)C(=O)c1ccc(C2Nc3ccc(S(=O)(=O)Nc4ccc5c(c4)COC5=O)cc3C3OCCC23)cc1 (configuration not stated) | 5.42 | < 5.00 | – | 5.42 | –
22 | O=S(=O)(Nc1ccccc1)c1ccc2c(c1)C1OCCC1C(C1CCCCC1)N2 (configuration not stated) | < 5.00 | < 5.00 | – | 5.59 | –
23 | CC(C)C(=O)c1ccc(C2Nc3ccc(S(=O)(=O)Nc4ccc5c(c4)OCO5)cc3C3OCCC23)cc1 (configuration not stated) | 5.48 | 5.23 | 5.10 | 5.28 | –

More lines, in order of rising pIC50 (MDA-MB-231), values ahead:

Row | pIC50 (MDA-MB-231) | pIC50 (A-375) | Compound | pIC50 (CWR22R [1]) | pIC50 [2] | inhibition (CWR22R [3])
24 | 5.80 | 6.05 | CC(C)C(=O)c1ccc(C2Nc3ccc(S(=O)(=O)Nc4cccc(N(C)C)c4)cc3C3OCCC23)cc1 (configuration not stated) | 6.15 | 5.12 | –
25 | 5.82 | 5.49 | CCc1cccc(NS(=O)(=O)c2ccc3c(c2)C2OCCC2C(c2ccc(C(=O)C(C)C)cc2)N3)c1 (configuration not stated) | 5.96 | 5.68 | –
26 | 5.89 | 5.60 | Cc1ccc(S(=O)(=O)Nc2ccc3c(c2)C2OCCC2C(c2ccc(C(=O)C(C)C)cc2)N3)cc1C (configuration not stated) | 5.40 | 6.22 | –
27 | 5.96 | 5.89 | CC(=O)c1cccc(NS(=O)(=O)c2ccc3c(c2)C2OCCC2C(c2ccc4c(c2)CCO4)N3)c1 (configuration not stated) | 5.20 | 5.14 | –
28 | 5.96 | 5.66 | CC(C)C(=O)c1ccc(C2Nc3ccc(S(=O)(=O)Nc4cccc(C(C)C)c4)cc3C3OCCC23)cc1 (configuration not stated) | 5.68 | 5.19 | –
29 | 5.96 | 6.15 | Cc1ccc(NS(=O)(=O)c2ccc3c(c2)C2OCCC2C(C2CCN(C(=O)OC(C)(C)C)CC2)N3)cc1C (configuration not stated) | < 5.00 | 5.85 | –
30 | 5.96 | 5.74 | CN(C)c1cccc(NS(=O)(=O)c2ccc3c(c2)C2OCCC2C(C2CCCCC2)N3)c1 (configuration not stated) | < 5.00 | 5.40 | –
31 | 6.00 | 5.96 | CC(=O)c1cccc(NS(=O)(=O)c2ccc3c(c2)C2OCCC2C(C2CCCCC2)N3)c1 (configuration not stated) | < 5.00 | 5.82 | –
32 | 6.05 | 6.05 | CC(=O)c1cccc(NS(=O)(=O)c2ccc3c(c2)C2OCCC2C(c2ccccc2)N3)c1 (configuration not stated) | < 5.00 | 5.89 | –
33 | 6.22 | 5.72 | CC(=O)c1cccc(NS(=O)(=O)c2ccc3c(c2)C2OCCC2C(c2ccc(C(C)C)cc2)N3)c1 (configuration not stated) | < 5.00 | 6.22 | –
